# Laboratory results published in ChEMBL document CHEMBL1127825, “Synthesis and in vitro evaluation of 9-anilino-3,6-diaminoacridines active against a multidrug-resistant strain of the malaria parasite Plasmodium falciparum” (J Med Chem, 1994).
# Tests used:
# Jurkat = test: Concentration required to reduce growth of human jurkat leukemia cells to 50% of control cultures, determined using a 72 hr continuous exposure; format: functional, cell-based
# How it was run: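 Human Jurkat leukemia cells given continuous drug exposure for 72 h, then counted on a hemocytometer. IC50 is the concentration that cuts cell growth to 50% of untreated controls. Values are means of at least two independent determinations, with variation typically ±15%.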
# Plasmodium falciparum = test: Inhibitory concentration IC50 against Plasmodium falciparum K1 by [3H]hypoxanthine uptake over 24 hr; format: functional, organism-based
# How it was run: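 K1 strain of P. falciparum (chloroquine- and pyrimethamine-resistant) in infected erythrocyte suspensions at 0.5% initial parasitemia, exposed to drug for 24 h at 37 °C. Read-out is [3H]hypoxanthine incorporation into parasites. IC50 is the concentration giving 50% inhibition relative to untreated controls.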
# [1] = In vitro therapeutic index value is the ratio between IC50 values of [J] and [P]; format: cell-based; details: human, Jurkat cells; read-out: TI
Structure (SMILES),IC50 (Jurkat),IC50 (Plasmodium falciparum),selectivity ratio [1]
COc1cc(NS(C)(=O)=O)ccc1Nc1c2ccccc2nc2ccccc12 [AMSACRINE],< 1 µM,0.6 µM,< 1.5
CN(C)c1ccc(Nc2c3ccccc3nc3cc(N)ccc23)cc1,< 1 µM,0.29 µM,< 3.5
CN(C)c1ccc(Nc2c3ccccc3nc3ccccc23)cc1,< 1 µM,0.47 µM,< 2
Nc1ccc2c(Nc3ccc(CN4CCCCC4)cc3)c3ccc(N)cc3nc2c1,> 20 µM,0.2 µM,> 100
COc1cc(NS(C)(=O)=O)ccc1Nc1c2ccccc2nc2cc(N)ccc12,< 1 µM,0.2 µM,< 5
COc1cc(NS(C)(=O)=O)ccc1Nc1c2ccc(N)cc2nc2cc(N)ccc12,0.8 µM,0.1 µM,8
Cc1ccc(Nc2c3ccc(N)cc3nc3cc(N)ccc23)cc1,3 µM,0.15 µM,20
Nc1ccc(Nc2c3ccccc3nc3cc(N)ccc23)cc1,0.75 µM,0.1 µM,7.5
CN(C)C(=O)c1ccc(Nc2c3ccc(N)cc3nc3cc(N)ccc23)cc1,> 20 µM,0.6 µM,> 33
COc1cc(Nc2c3ccc(N)cc3nc3cc(N)ccc23)ccc1NS(C)(=O)=O,8.5 µM,0.5 µM,17
CNc1ccc(Nc2c3ccc(N)cc3nc3cc(N)ccc23)cc1,11.5 µM,0.16 µM,72
CN(C)Cc1ccc(Nc2c3ccccc3nc3ccccc23)cc1,7.5 µM,0.15 µM,50
CNC(=O)c1ccc(Nc2c3ccc(N)cc3nc3cc(N)ccc23)cc1,> 20 µM,0.04 µM,> 500
Nc1ccc2c(Nc3ccccc3)c3ccc(N)cc3nc2c1,15 µM,0.3 µM,50
CS(=O)(=O)Nc1ccc(Nc2c3ccccc3nc3cc(N)ccc23)cc1,2 µM,3 µM,0.7
[N-]=[N+]=Nc1ccc2c(Nc3ccc(S(N)(=O)=O)cc3)c3ccc(N=[N+]=[N-])cc3nc2c1,2.5 µM,0.03 µM,83
COc1cc(NS(C)(=O)=O)ccc1Nc1c2ccc(N(C)C)cc2nc2cc(N(C)C)ccc12,< 1 µM,0.4 µM,< 2.5
CNc1ccc(Nc2c3ccccc3nc3ccccc23)cc1,1.5 µM,0.4 µM,3.8
CS(=O)(=O)Nc1ccc(Nc2c3ccccc3nc3ccccc23)cc1,< 1 µM,3 µM,< 0.3
CNc1ccc(Nc2c3ccccc3nc3cc(N)ccc23)cc1,0.5 µM,0.32 µM,1.6
CN(C)S(=O)(=O)c1ccc(Nc2c3ccc(N)cc3nc3cc(N)ccc23)cc1,5 µM,0.16 µM,31
Nc1ccc2c(Nc3ccc(S(=O)(=O)N4CCCCC4)cc3)c3ccc(N)cc3nc2c1,14 µM,1.4 µM,10
CN(C)Cc1ccc(Nc2c3ccc(Cl)cc3nc3cc(Cl)ccc23)cc1,5 µM,0.25 µM,20
COc1cc(Nc2c3ccccc3nc3ccccc23)ccc1NS(C)(=O)=O [o-Amsacrine],10 µM,26 µM,0.4
CCCCCNCc1ccc(Nc2c3ccc(N)cc3nc3cc(N)ccc23)cc1,16 µM,0.6 µM,27
COc1cc(N=c2c3ccccc3[nH]c3cc(N)ccc23)ccc1NS(C)(=O)=O,< 1 µM,2.7 µM,< 0.4
CN(C)c1ccc2c(Nc3ccccc3)c3ccc(N(C)C)cc3nc2c1,1.4 µM,2.4 µM,0.6
Nc1ccc(Nc2c3ccccc3nc3ccccc23)cc1,0.75 µM,1.5 µM,0.5
